Among the data in ChEMBL document CHEMBL3603828, “Imine/amide-imidazole conjugates derived from 5-amino-4-cyano-N1-substituted benzyl imidazole: Microwave-assisted synthesis and anticancer activity via selective topoisomerase-II-α inhibition” (Bioorg Med Chem, 2015) are IC50, inhibition and Activity values, retold here.

Activity calls are given as the source filed them. No cut-off for these calls is given here.

T1 sequence (P11388 whole entry): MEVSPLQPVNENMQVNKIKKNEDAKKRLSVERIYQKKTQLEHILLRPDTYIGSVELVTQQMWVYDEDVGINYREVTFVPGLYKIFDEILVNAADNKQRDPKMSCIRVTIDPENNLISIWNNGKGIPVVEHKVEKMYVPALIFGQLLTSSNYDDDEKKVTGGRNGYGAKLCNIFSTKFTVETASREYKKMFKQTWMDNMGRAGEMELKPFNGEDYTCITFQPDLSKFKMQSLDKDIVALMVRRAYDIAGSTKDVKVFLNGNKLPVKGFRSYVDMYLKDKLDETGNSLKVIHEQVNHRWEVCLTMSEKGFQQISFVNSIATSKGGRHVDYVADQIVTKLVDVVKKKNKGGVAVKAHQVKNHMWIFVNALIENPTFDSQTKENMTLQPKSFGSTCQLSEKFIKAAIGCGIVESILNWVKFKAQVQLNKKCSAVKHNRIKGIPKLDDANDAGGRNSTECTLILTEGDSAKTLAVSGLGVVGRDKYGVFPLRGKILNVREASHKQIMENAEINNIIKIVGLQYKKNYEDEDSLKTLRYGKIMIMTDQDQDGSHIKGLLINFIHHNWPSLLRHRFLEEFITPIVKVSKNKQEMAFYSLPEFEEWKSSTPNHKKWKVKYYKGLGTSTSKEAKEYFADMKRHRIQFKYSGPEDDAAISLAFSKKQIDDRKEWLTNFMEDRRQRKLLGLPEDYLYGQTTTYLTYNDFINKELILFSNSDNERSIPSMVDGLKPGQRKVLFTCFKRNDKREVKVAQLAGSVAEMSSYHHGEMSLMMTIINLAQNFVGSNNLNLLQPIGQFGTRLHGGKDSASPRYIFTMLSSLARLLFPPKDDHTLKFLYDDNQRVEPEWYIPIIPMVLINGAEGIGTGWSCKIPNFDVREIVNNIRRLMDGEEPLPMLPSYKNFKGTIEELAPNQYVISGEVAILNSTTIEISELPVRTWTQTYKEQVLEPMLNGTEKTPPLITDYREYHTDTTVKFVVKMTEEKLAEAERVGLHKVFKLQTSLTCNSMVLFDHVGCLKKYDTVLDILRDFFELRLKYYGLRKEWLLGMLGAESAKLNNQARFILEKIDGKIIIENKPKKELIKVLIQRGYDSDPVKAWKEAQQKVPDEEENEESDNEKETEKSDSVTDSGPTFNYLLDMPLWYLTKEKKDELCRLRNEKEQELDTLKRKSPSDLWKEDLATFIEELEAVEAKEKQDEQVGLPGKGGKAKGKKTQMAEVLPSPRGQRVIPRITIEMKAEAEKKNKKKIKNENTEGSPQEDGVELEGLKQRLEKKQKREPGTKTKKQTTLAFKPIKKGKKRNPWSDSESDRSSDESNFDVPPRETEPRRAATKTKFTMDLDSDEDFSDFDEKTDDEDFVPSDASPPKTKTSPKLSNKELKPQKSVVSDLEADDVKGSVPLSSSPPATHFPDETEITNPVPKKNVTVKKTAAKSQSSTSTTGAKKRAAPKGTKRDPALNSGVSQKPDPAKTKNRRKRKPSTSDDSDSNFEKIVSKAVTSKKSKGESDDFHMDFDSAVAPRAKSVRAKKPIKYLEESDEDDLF

The subject of one series is HepG2. Kind of series: Antiproliferative activity against human HepG2 cells by MTT assay. The class given is functional, cell-based.
Settings: not given
The essentials: (§1)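 Cells from NCCS were grown in DMEM with 10% FBS and antibiotics at 37 °C under 5% CO₂. They were seeded at 8000 cells/well after trypan blue counting. Compounds were made up as 100 mM DMSO stocks and diluted in serum-free DMEM. MTT was added and cells were held 4 h at room temperature in the dark. Formazan was dissolved in DMSO and read at 570 nm. Values are averages of three independent experiments, each run in triplicate.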
On the technique in general: Formazan colour is commonly taken as a measure of viable cells.
As a reminder, the IC50 is the concentration needed to halve the response being measured. `COc1cc([C@@H]2c3cc4c(cc3[C@@H](O[C@@H]3O[C@@H]5CO[C@@H](C)O[C@H]5[C@H](O)[C@H]3O)[C@H]3COC(=O)[C@H]23)OCO4)cc(OC)c1O` [ETOPOSIDE] came in with an IC50 of 20.9 µM.

For `N#Cc1ncn(Cc2ccccc2Cl)c1/N=C/c1ccccc1[N+](=O)[O-]`, the half-inhibitory concentration (IC50) is 40 µM.

`COc1ccc(/C=N/c2c(C#N)ncn2Cc2ccccc2Cl)cc1OC` yielded an IC50 greater than 50 µM.

`N#Cc1ncn(Cc2ccccc2Cl)c1/N=C/c1cc(Cl)cc(Cl)c1O` returned an IC50 of 12 µM.

`N#Cc1ncn(Cc2ccccc2Cl)c1/N=C/c1ccc(O)cc1` came in with an IC50 of 38.2 µM.

On to `COc1cc(/C=N/c2c(C#N)ncn2Cc2ccccc2Cl)ccc1O`, for which the IC50 is greater than 40 µM.

In turn, `N#Cc1ncn(Cc2ccccc2Cl)c1/N=C/c1c[nH]c2ccccc12` showed an IC50 of 15 µM.

`COc1ccc(OC)c(/C=N/c2c(C#N)ncn2Cc2ccccc2Cl)c1` gave a concentration for half-maximal inhibition (IC50) of 20 µM.

As to `N#Cc1ncn(Cc2ccccc2Cl)c1/N=C/c1ccc(Cl)cc1`, half-maximal inhibition (IC50) required 31 µM.

Another series has as its target T1, DNA topoisomerase 2-alpha (Homo sapiens, UniProt P11388). Kind of series: Inhibition of human topoisomerase-2 alpha assessed as reduction in enzyme-mediated kinetoplast DNA decatenation incubated for 30 mins by ethidium bromide staining based agarose gel electrophoresis method.
Settings: not given
The essentials:
(§2)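 Reactions with 2–4 units purified human topoisomerase II and 150 ng kDNA were set up on ice. Buffer was Tris-HCl pH 8 with NaCl, MgCl₂, DTT, BSA and ATP, and drug was 100 µM. Incubation was 30 min at 37 °C, then SDS and proteinase K for 15 min. Products were resolved on 1% agarose with ethidium bromide, visualized under UV and quantified.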
With `N#Cc1ncn(Cc2ccccc2Cl)c1/N=C/c1cc(Cl)cc(Cl)c1O`, the IC50 was determined as 34.9 µM.

Another series concerns the target T2, DNA topoisomerase 1 (Homo sapiens) (UniProt P11387).
T2 sequence (whole entry): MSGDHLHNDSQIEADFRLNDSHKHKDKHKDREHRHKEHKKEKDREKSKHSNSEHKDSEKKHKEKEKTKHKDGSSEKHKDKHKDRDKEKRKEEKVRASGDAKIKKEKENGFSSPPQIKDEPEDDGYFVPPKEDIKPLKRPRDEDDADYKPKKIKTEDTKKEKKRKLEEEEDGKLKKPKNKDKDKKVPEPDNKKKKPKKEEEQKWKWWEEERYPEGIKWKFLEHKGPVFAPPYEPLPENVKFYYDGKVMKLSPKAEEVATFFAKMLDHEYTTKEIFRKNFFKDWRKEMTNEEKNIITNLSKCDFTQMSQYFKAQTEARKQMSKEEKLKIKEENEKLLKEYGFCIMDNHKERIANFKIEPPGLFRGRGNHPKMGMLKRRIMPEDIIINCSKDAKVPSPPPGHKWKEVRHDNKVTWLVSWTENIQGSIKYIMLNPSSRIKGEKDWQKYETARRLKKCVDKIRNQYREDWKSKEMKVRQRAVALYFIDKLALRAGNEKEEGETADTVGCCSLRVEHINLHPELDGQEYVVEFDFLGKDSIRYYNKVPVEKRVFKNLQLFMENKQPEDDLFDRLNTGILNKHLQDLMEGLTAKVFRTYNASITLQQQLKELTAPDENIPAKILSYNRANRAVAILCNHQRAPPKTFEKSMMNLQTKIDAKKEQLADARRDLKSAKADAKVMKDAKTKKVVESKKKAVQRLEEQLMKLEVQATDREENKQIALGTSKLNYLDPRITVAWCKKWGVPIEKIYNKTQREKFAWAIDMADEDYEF
The series is described as follows: Inhibition of human topoisomerase-1 assessed as reduction in enzyme-mediated DNA relaxation at 100 uM incubated for 30 mins by ethidium bromide staining based agarose gel electrophoresis method.
Settings: not given
The essentials:
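Purified human Topo I was used with 250 ng supercoiled DNA. Buffer was Tris-HCl pH 7.9 with EDTA, NaCl, BSA, spermidine and glycerol. Compound was 100 µM in DMSO, with 30 min incubation at 37 °C. Reactions were stopped with SDS and proteinase K at 70 °C for 15 min. Products were run on 1% agarose in TAE.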
On to `N#Cc1ncn(Cc2ccccc2Cl)c1/N=C/c1cc(Cl)cc(Cl)c1O`, for which the inhibition entry was “inactive”.

A further series has as its system PBMC. Kind of series: Cytotoxic activity against human PBMC by MTT assay. The class given is cell-based.
Settings: not given
The method, boiled down: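 Human peripheral blood mononuclear cells served as the normal control in an MTT read-out. Formazan was formed over 4 h at room temperature in the dark, dissolved in DMSO and read at 570 nm. Results are mean SD of three independent experiments.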
In the case of `COc1cc([C@@H]2c3cc4c(cc3[C@@H](O[C@@H]3O[C@@H]5CO[C@@H](C)O[C@H]5[C@H](O)[C@H]3O)[C@H]3COC(=O)[C@H]23)OCO4)cc(OC)c1O` [ETOPOSIDE], the Activity entry is “Non-toxic”.

Consider `N#Cc1ncn(Cc2ccccc2Cl)c1/N=C/c1ccccc1[N+](=O)[O-]`, for which the Activity result is on record as “Non-toxic”.

Take `COc1ccc(/C=N/c2c(C#N)ncn2Cc2ccccc2Cl)cc1OC`: the Activity entry is given as “Non-toxic”.

With `N#Cc1ncn(Cc2ccccc2Cl)c1/N=C/c1cc(Cl)cc(Cl)c1O`, the Activity result is listed as “Non-toxic”.

As to `N#Cc1ncn(Cc2ccccc2Cl)c1/N=C/c1ccc(O)cc1`, the Activity result was “Non-toxic”.

`COc1cc(/C=N/c2c(C#N)ncn2Cc2ccccc2Cl)ccc1O`: the Activity result is reported as “Non-toxic”.

Consider `N#Cc1ncn(Cc2ccccc2Cl)c1/N=C/c1c[nH]c2ccccc12`, for which the Activity entry is reported as “Non-toxic”.

Take `COc1ccc(OC)c(/C=N/c2c(C#N)ncn2Cc2ccccc2Cl)c1`: the Activity result is “Non-toxic”.

For `N#Cc1ncn(Cc2ccccc2Cl)c1/N=C/c1ccc(Cl)cc1`, the Activity entry is “Non-toxic”.

Another series relates to A549. The series is described as follows: Induction of mitochondrial membrane depolarization in human A549 cells at 1 to 25 uM incubated for 24 hrs by JC1 staining based assay. The class given is functional, cell-based.
Settings: not given
The essentials:
(§3)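 Cells were seeded at 8000 per well and treated for 24 h. JC-1 dye was added directly to the medium for 30 min at 37 °C, then excess dye was washed off with PBS. Membrane potential was read as the OD590/OD527 ratio.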
Regarding `N#Cc1ncn(Cc2ccccc2Cl)c1/N=C/c1cc(Cl)cc(Cl)c1O`, the outcome was Active.

The next series has as its system HepG2. The series is described as follows: Induction of mitochondrial membrane depolarization in human HepG2 cells at 1 to 25 uM incubated for 24 hrs by JC1 staining based assay. The class given is functional, cell-based.
Settings: not given
The essentials: as §3
Consider `N#Cc1ncn(Cc2ccccc2Cl)c1/N=C/c1cc(Cl)cc(Cl)c1O`, for which the result was Active.

Test system in another series: not listed separately
The series is described as follows: Antiproliferative activity against human H460 cells by MTT assay. In kind it is functional, cell-based. As to conditions: NCI-H460. The method, boiled down: as §1
`COc1cc([C@@H]2c3cc4c(cc3[C@@H](O[C@@H]3O[C@@H]5CO[C@@H](C)O[C@H]5[C@H](O)[C@H]3O)[C@H]3COC(=O)[C@H]23)OCO4)cc(OC)c1O` [ETOPOSIDE] showed an IC50 greater than 30 µM.

As to `N#Cc1ncn(Cc2ccccc2Cl)c1/N=C/c1cc(Cl)cc(Cl)c1O`, 11.2 µM corresponded to half-maximal inhibition (IC50).

`N#Cc1ncn(Cc2ccccc2Cl)c1/N=C/c1ccc(O)cc1`: the IC50 is greater than 40 µM.

Take `N#Cc1ncn(Cc2ccccc2Cl)c1/N=C/c1c[nH]c2ccccc12`: the IC50 came to 14.6 µM.

For `COc1ccc(OC)c(/C=N/c2c(C#N)ncn2Cc2ccccc2Cl)c1`, the IC50 was determined as 28.3 µM.

As for `N#Cc1ncn(Cc2ccccc2Cl)c1/N=C/c1ccc(Cl)cc1`, half-maximal inhibition (IC50) was put at 28.1 µM.

The subject of another series is NCI-H460. The series is described as follows: Induction of mitochondrial membrane depolarization in human H460 cells at 1 to 25 uM incubated for 24 hrs by JC1 staining based assay. In kind it is functional, cell-based.
Settings: not given
The method, boiled down: as §3
Take `N#Cc1ncn(Cc2ccccc2Cl)c1/N=C/c1cc(Cl)cc(Cl)c1O`: the result was Active.

A further series concerns A549. Kind of series: Induction of ROS generation in human A549 cells at 1 to 25 uM incubated for 24 hrs by DHE staining based assay.
Settings: not given
In kind it is functional, cell-based. The essentials: (§4)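 Cells were seeded in DMEM/10% FBS at 8000 per well and treated for 24 h. They were washed with PBS, stained with DHE for 30 min at 37 °C and washed with ice-cold PBS. Fluorescence OD was then read on a microplate reader.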
As to `N#Cc1ncn(Cc2ccccc2Cl)c1/N=C/c1cc(Cl)cc(Cl)c1O`, the Activity entry was “Dose-dependent effect”.

The test system of the next series is HepG2. The series is described as follows: Induction of ROS generation in human HepG2 cells at 1 to 25 uM incubated for 24 hrs by DHE staining based assay. In kind it is functional, cell-based.
Settings: not given
The method, boiled down:
as §4
As to `N#Cc1ncn(Cc2ccccc2Cl)c1/N=C/c1cc(Cl)cc(Cl)c1O`, the Activity result is “Dose-dependent effect”.

In the next series the target is T1, DNA topoisomerase 2-alpha. The series is described as follows: Inhibition of human topoisomerase-2 alpha assessed as reduction in enzyme-mediated kinetoplast DNA decatenation at 100 uM incubated for 30 mins by ethidium bromide staining based agarose gel electrophoresis method.
Settings: not given
The method, boiled down: as §2
As to `COc1cc([C@@H]2c3cc4c(cc3[C@@H](O[C@@H]3O[C@@H]5CO[C@@H](C)O[C@H]5[C@H](O)[C@H]3O)[C@H]3COC(=O)[C@H]23)OCO4)cc(OC)c1O` [ETOPOSIDE], the inhibition result was “Active”.

With `N#Cc1ncn(Cc2ccccc2Cl)c1/N=C/c1cc(Cl)cc(Cl)c1O`, the inhibition entry was “Active”.

Turning to `N#Cc1ncn(Cc2ccccc2Cl)c1/N=C/c1c[nH]c2ccccc12`, the inhibition entry is “Active”.

The subject of another series is NCI-H460. Kind of series: Induction of ROS generation in human H460 cells at 1 to 25 uM incubated for 24 hrs by DHE staining based assay. The class given is functional, cell-based.
Settings: not given
The essentials: as §4
On to `N#Cc1ncn(Cc2ccccc2Cl)c1/N=C/c1cc(Cl)cc(Cl)c1O`, for which the Activity entry was “Dose-dependent effect”.

A further series concerns A549. Kind of series: Antiproliferative activity against human A549 cells by MTT assay.
Settings: not given
In kind it is functional, cell-based. The essentials:
as §1
In the case of `COc1cc([C@@H]2c3cc4c(cc3[C@@H](O[C@@H]3O[C@@H]5CO[C@@H](C)O[C@H]5[C@H](O)[C@H]3O)[C@H]3COC(=O)[C@H]23)OCO4)cc(OC)c1O` [ETOPOSIDE], the IC50 was 18.2 µM.

Turning to `N#Cc1ncn(Cc2ccccc2Cl)c1/N=C/c1ccccc1[N+](=O)[O-]`, 37 µM corresponded to half-maximal inhibition (IC50).

Compound `COc1ccc(/C=N/c2c(C#N)ncn2Cc2ccccc2Cl)cc1OC` yielded an IC50 greater than 50 µM.

On to `N#Cc1ncn(Cc2ccccc2Cl)c1/N=C/c1cc(Cl)cc(Cl)c1O`, for which it took 7.5 µM to reach half-maximal inhibition (IC50).

For `N#Cc1ncn(Cc2ccccc2Cl)c1/N=C/c1ccc(O)cc1`, the IC50 came to 35.1 µM.

In the case of `COc1cc(/C=N/c2c(C#N)ncn2Cc2ccccc2Cl)ccc1O`, the IC50 is 39 µM.

For `N#Cc1ncn(Cc2ccccc2Cl)c1/N=C/c1c[nH]c2ccccc12`, it took 10.9 µM to reach half-maximal inhibition (IC50).

Compound `COc1ccc(OC)c(/C=N/c2c(C#N)ncn2Cc2ccccc2Cl)c1` returned an IC50 of 18 µM.

In turn, `N#Cc1ncn(Cc2ccccc2Cl)c1/N=C/c1ccc(Cl)cc1` showed an IC50 of 30.8 µM.
